Test results published in ChEMBL document CHEMBL3763128, “Synthesis and antibacterial evaluation of novel 4″-glycyl linked quinolyl-azithromycins with potent activity against macrolide-resistant pathogens” (2016).
In brackets after ≈: the same amount, converted by molar mass.

How the values were obtained:
Format in all cases: functional
[1] = test system: Streptococcus pyogenes; assay: Antibacterial activity against efflux mediated macrolide resistant Streptococcus pyogenes by agar microdilution method
In short: (§1)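 Agar microdilution per NCCLS guidelines; MIC reported in μg/mL; differences treated as significant only when more than a factor of 2 (one dilution) apart.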

[2] = test system: Haemophilus influenzae; assay: Antibacterial activity against Haemophilus influenzae by agar microdilution method
In short: (§2)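 MIC by agar microdilution following NCCLS guidelines. Values in μg/mL. Only differences of more than one twofold dilution were treated as significant. Ery-S denotes erythromycin-susceptible strains.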

[3] = test system: Moraxella catarrhalis; assay: Antibacterial activity against Moraxella catarrhalis by agar microdilution method; in short: as §2
[4] = test system: Staphylococcus aureus; assay: Antibacterial activity against erythromycin-susceptible Staphylococcus aureus by agar microdilution method; in short: as §2
[5] = test system: Staphylococcus aureus; assay: Antibacterial activity against inducibly macrolide-lincosamide-streptogramin B resistant Staphylococcus aureus by agar microdilution method; in short: as §1
[6] = test system: Staphylococcus aureus; assay: Antibacterial activity against constitutive macrolide-lincosamide-streptogramin B resistant Staphylococcus aureus by agar microdilution method; in short: as §1
[7] = test system: Staphylococcus aureus; assay: Antibacterial activity against efflux mediated macrolide resistant Staphylococcus aureus by agar microdilution method; in short: as §1
[8] = test system: Streptococcus pneumoniae; assay: Antibacterial activity against erythromycin-susceptible Streptococcus pneumoniae by agar microdilution method; in short: as §2
[9] = test system: Streptococcus pneumoniae; assay: Antibacterial activity against constitutive macrolide-lincosamide-streptogramin B resistant Streptococcus pneumoniae by agar microdilution method; in short: as §1
[10] = test system: Streptococcus pneumoniae; assay: Antibacterial activity against efflux mediated macrolide resistant Streptococcus pneumoniae by agar microdilution method; in short: as §1
[11] = test system: Streptococcus pyogenes; assay: Antibacterial activity against erythromycin-susceptible Streptococcus pyogenes by agar microdilution method; in short: as §2
[12] = test system: Streptococcus pyogenes; assay: Antibacterial activity against inducibly macrolide-lincosamide-streptogramin B resistant Streptococcus pyogenes by agar microdilution method; in short: as §1
[13] = test system: Streptococcus pyogenes; assay: Antibacterial activity against constitutive macrolide-lincosamide-streptogramin B resistant Streptococcus pyogenes by agar microdilution method; in short: as §1

Row | Structure (SMILES) | MIC [1] [µg/mL] | MIC [2] [µg/mL] | MIC [3] [µg/mL] | MIC [4] [µg/mL] | MIC [5] [µg/mL] | MIC [6] [µg/mL] | MIC [7] [µg/mL] | MIC [8] [µg/mL] | MIC [9] [µg/mL] | MIC [10] [µg/mL] | MIC [11] [µg/mL] | MIC [12] [µg/mL] | MIC [13] [µg/mL]
1 | CC[C@@H]1OC(=O)[C@H](C)[C@@H](O[C@@H]2C[C@](C)(OC)[C@H](O)[C@@H](C)O2)[C@@H](C)[C@@H](O[C@@H]2O[C@H](C)C[C@H](N(C)C)[C@H]2O)[C@](C)(O)C[C@@H](C)CN(C)[C@H](C)[C@@H](O)[C@]1(C)O | 16 (≈ 21.4 µM) | 1 (≈ 1.34 µM) | 0.25 (≈ 0.334 µM) | 1 (≈ 1.34 µM) | > 64 | > 64 | 32 (≈ 42.7 µM) | ≤ 0.125 | > 64 | 8 (≈ 10.7 µM) | ≤ 0.125 | > 64 | > 64
2 | CC[C@H]1OC(=O)[C@@H](C)[C@H](O[C@@H]2C[C@](C)(OC)[C@H](OC(=O)CNCCCNCCNc3cc4c(=O)c(C(=O)O)cn(C5CC5)c4cc3Cl)[C@@H](C)O2)[C@H](C)[C@H](O[C@H]2O[C@@H](C)C[C@@H](N(C)C)[C@@H]2O)[C@@](C)(O)C[C@H](C)CN(C)[C@@H](C)[C@H](O)[C@@]1(C)O | – | 0.5 (≈ 0.428 µM) | ≤ 0.125 | ≤ 0.125 | 0.25 (≈ 0.214 µM) | > 64 | 0.25 (≈ 0.214 µM) | ≤ 0.125 | – | – | ≤ 0.125 | – | –
3 | CC[C@H]1OC(=O)[C@@H](C)[C@H](O[C@H]2C[C@@](C)(OC)[C@@H](OC(=O)CN)[C@H](C)O2)[C@@H](C)[C@H](O[C@H]2O[C@@H](C)C[C@@H](N(C)C)[C@@H]2O)[C@@](C)(O)C[C@H](C)CN(C)[C@@H](C)[C@@H]2OC(=O)O[C@@]12C | > 64 | > 64 | > 64 | 32 (≈ 38.5 µM) | > 64 | > 64 | > 64 | ≤ 0.125 | > 64 | 32 (≈ 38.5 µM) | ≤ 0.125 | 32 (≈ 38.5 µM) | > 64
4 | CCC1OC(=O)[C@H](C)[C@@H](O[C@H]2C[C@@](C)(OC)[C@@H](OC(=O)CNCCSc3cnc4ccccc4n3)[C@H](C)O2)C(C)[C@@H](O[C@@H]2O[C@H](C)C[C@H](N(C)C)[C@H]2O)[C@](C)(O)C[C@@H](C)CN(C)[C@H](C)[C@@H](O)[C@]1(C)O (single isomer, unassigned) | 0.25 (≈ 0.251 µM) | 4 (≈ 4.02 µM) | 1 (≈ 1.01 µM) | 2 (≈ 2.01 µM) | 0.5 (≈ 0.503 µM) | > 64 | 2 (≈ 2.01 µM) | ≤ 0.125 | 16 (≈ 16.1 µM) | – | ≤ 0.125 | 4 (≈ 4.02 µM) | 16 (≈ 16.1 µM)
5 | CCC1OC(=O)[C@H](C)[C@@H](O[C@H]2C[C@@](C)(OC)[C@@H](OC(=O)CNC(=O)CNC(=O)CSc3cnc4ccccc4n3)[C@H](C)O2)C(C)[C@@H](O[C@@H]2O[C@H](C)C[C@H](N(C)C)[C@H]2O)[C@](C)(O)C[C@@H](C)CN(C)[C@H](C)[C@@H](O)[C@]1(C)O (single isomer, unassigned) | 0.25 (≈ 0.235 µM) | 4 (≈ 3.75 µM) | 4 (≈ 3.75 µM) | 1 (≈ 0.939 µM) | 0.5 (≈ 0.469 µM) | > 64 | 2 (≈ 1.88 µM) | ≤ 0.125 | 16 (≈ 15 µM) | – | 0.25 (≈ 0.235 µM) | 4 (≈ 3.75 µM) | 16 (≈ 15 µM)
6 | CCC1OC(=O)[C@H](C)[C@@H](O[C@H]2C[C@@](C)(OC)[C@@H](OC(=O)CNC(=O)CCNCCNc3cc4c(cc3F)c(=O)c(C(=O)O)cn4C3CC3)[C@H](C)O2)C(C)[C@@H](O[C@@H]2O[C@H](C)C[C@H](N(C)C)[C@H]2O)[C@](C)(O)C[C@@H](C)CN(C)[C@H](C)[C@@H](O)[C@]1(C)O (single isomer, unassigned) | 2 (≈ 1.72 µM) | 4 (≈ 3.43 µM) | 1 (≈ 0.858 µM) | 0.25 (≈ 0.215 µM) | 8 (≈ 6.86 µM) | > 64 | 2 (≈ 1.72 µM) | ≤ 0.125 | 4 (≈ 3.43 µM) | 1 (≈ 0.858 µM) | ≤ 0.125 | 1 (≈ 0.858 µM) | 4 (≈ 3.43 µM)
7 | CCC1OC(=O)[C@H](C)[C@@H](O[C@H]2C[C@@](C)(OC)[C@@H](OC(=O)CNCCNC(=O)CSc3cnc4ccccc4n3)[C@H](C)O2)C(C)[C@@H](O[C@@H]2O[C@H](C)C[C@H](N(C)C)[C@H]2O)[C@](C)(O)C[C@@H](C)CN(C)[C@H](C)[C@@H](O)[C@]1(C)O (single isomer, unassigned) | – | 8 (≈ 7.61 µM) | 8 (≈ 7.61 µM) | 8 (≈ 7.61 µM) | 0.25 (≈ 0.238 µM) | > 64 | 1 (≈ 0.951 µM) | ≤ 0.125 | 8 (≈ 7.61 µM) | – | ≤ 0.125 | 1 (≈ 0.951 µM) | 8 (≈ 7.61 µM)
8 | CCC1OC(=O)[C@H](C)[C@@H](O[C@H]2C[C@@](C)(OC)[C@@H](OC(=O)CNC(=O)CCNCCOCCNc3cc4c(=O)c(C(=O)O)cn(C5CC5)c4cc3Cl)[C@H](C)O2)C(C)[C@@H](O[C@@H]2O[C@H](C)C[C@H](N(C)C)[C@H]2O)[C@](C)(O)C[C@@H](C)CN(C)[C@H](C)[C@@H](O)[C@]1(C)O (single isomer, unassigned) | 1 (≈ 0.816 µM) | 2 (≈ 1.63 µM) | 0.5 (≈ 0.408 µM) | ≤ 0.125 | 2 (≈ 1.63 µM) | > 64 | 1 (≈ 0.816 µM) | ≤ 0.125 | 1 (≈ 0.816 µM) | 0.5 (≈ 0.408 µM) | ≤ 0.125 | 0.5 (≈ 0.408 µM) | 2 (≈ 1.63 µM)
9 | CCC1OC(=O)[C@H](C)[C@@H](O[C@H]2C[C@@](C)(OC)[C@@H](OC(=O)CNC(=O)CCNCCOCCOCCNc3cc4c(cc3F)c(=O)c(C(=O)O)cn4C3CC3)[C@H](C)O2)C(C)[C@@H](O[C@@H]2O[C@H](C)C[C@H](N(C)C)[C@H]2O)[C@](C)(O)C[C@@H](C)CN(C)[C@H](C)[C@@H](O)[C@]1(C)O (single isomer, unassigned) | 16 (≈ 12.8 µM) | 8 (≈ 6.38 µM) | 2 (≈ 1.6 µM) | 0.5 (≈ 0.399 µM) | 32 (≈ 25.5 µM) | > 64 | 16 (≈ 12.8 µM) | ≤ 0.125 | 8 (≈ 6.38 µM) | 4 (≈ 3.19 µM) | ≤ 0.125 | 4 (≈ 3.19 µM) | 32 (≈ 25.5 µM)
10 | CCC1OC(=O)[C@H](C)[C@@H](O[C@H]2C[C@@](C)(OC)[C@@H](OC(=O)CNCCCNCCNc3cc4c(cc3F)c(=O)c(C(=O)O)cn4C3CC3)[C@H](C)O2)C(C)[C@@H](O[C@@H]2O[C@H](C)C[C@H](N(C)C)[C@H]2O)[C@](C)(O)C[C@@H](C)CN(C)[C@H](C)[C@@H](O)[C@]1(C)O (single isomer, unassigned) | 0.5 (≈ 0.434 µM) | 1 (≈ 0.868 µM) | 0.25 (≈ 0.217 µM) | ≤ 0.125 | 1 (≈ 0.868 µM) | > 64 | 0.5 (≈ 0.434 µM) | ≤ 0.125 | 0.5 (≈ 0.434 µM) | – | ≤ 0.125 | 0.25 (≈ 0.217 µM) | 1 (≈ 0.868 µM)
11 | CCC1OC(=O)[C@H](C)[C@@H](O[C@H]2C[C@@](C)(OC)[C@@H](OC(=O)CNC(=O)CSc3cnc4ccccc4n3)[C@H](C)O2)C(C)[C@@H](O[C@@H]2O[C@H](C)C[C@H](N(C)C)[C@H]2O)[C@](C)(O)C[C@@H](C)CN(C)[C@H](C)[C@@H](O)[C@]1(C)O (single isomer, unassigned) | 0.5 (≈ 0.496 µM) | 8 (≈ 7.93 µM) | 16 (≈ 15.9 µM) | 4 (≈ 3.97 µM) | 1 (≈ 0.992 µM) | > 64 | 8 (≈ 7.93 µM) | ≤ 0.125 | 16 (≈ 15.9 µM) | 0.25 (≈ 0.248 µM) | ≤ 0.125 | 8 (≈ 7.93 µM) | 32 (≈ 31.7 µM)
12 | CCC1OC(=O)[C@H](C)[C@@H](O[C@H]2C[C@@](C)(OC)[C@@H](OC(=O)CNC(=O)CCNCCOCCNc3cc4c(cc3F)c(=O)c(C(=O)O)cn4C3CC3)[C@H](C)O2)C(C)[C@@H](O[C@@H]2O[C@H](C)C[C@H](N(C)C)[C@H]2O)[C@](C)(O)C[C@@H](C)CN(C)[C@H](C)[C@@H](O)[C@]1(C)O (single isomer, unassigned) | 8 (≈ 6.61 µM) | 4 (≈ 3.31 µM) | 1 (≈ 0.827 µM) | 0.25 (≈ 0.207 µM) | 4 (≈ 3.31 µM) | > 64 | 4 (≈ 3.31 µM) | ≤ 0.125 | 8 (≈ 6.61 µM) | 4 (≈ 3.31 µM) | ≤ 0.125 | 4 (≈ 3.31 µM) | 16 (≈ 13.2 µM)
13 | CC[C@H]1OC(=O)[C@H](C)C(=O)[C@H](C)[C@@H](O[C@@H]2O[C@H](C)C[C@H](N(C)C)[C@H]2O)[C@](C)(OCC=Cc2cnc3ccccc3c2)C[C@@H](C)C(=O)[C@H](C)[C@H]2NC(=O)O[C@@]21C [CETHROMYCIN] | – | 1 (≈ 1.31 µM) | ≤ 0.125 | ≤ 0.125 | 0.25 (≈ 0.326 µM) | > 64 | 0.25 (≈ 0.326 µM) | ≤ 0.125 | – | – | ≤ 0.125 | – | 1 (≈ 1.31 µM)
14 | O=C(O)c1cn(C2CC2)c2cc(N3CCNCC3)c(F)cc2c1=O [CIPROFLOXACIN] | ≤ 0.125 | ≤ 0.125 | ≤ 0.125 | ≤ 0.125 | – | – | – | ≤ 0.125 | 0.25 (≈ 0.754 µM) | 0.25 (≈ 0.754 µM) | 2 (≈ 6.04 µM) | 0.25 (≈ 0.754 µM) | 0.5 (≈ 1.51 µM)
15 | CC[C@H]1OC(=O)[C@H](C)C(=O)[C@H](C)[C@@H](O[C@@H]2O[C@H](C)C[C@H](N(C)C)[C@H]2O)[C@](C)(OC)C[C@@H](C)C(=O)[C@H](C)[C@H]2N(CCCCn3cnc(-c4cccnc4)c3)C(=O)O[C@]12C [TELITHROMYCIN] | 0.25 (≈ 0.308 µM) | 1 (≈ 1.23 µM) | ≤ 0.125 | ≤ 0.125 | 0.5 (≈ 0.616 µM) | > 64 | 0.25 (≈ 0.308 µM) | ≤ 0.125 | – | 0.5 (≈ 0.616 µM) | ≤ 0.125 | – | 8 (≈ 9.85 µM)
